Source: PubChem
CSN deneddyl inh: CSN deneddylation inhibition. Purified CSN, SCF-Nedd8-OG deneddylation, fluorescence polarization. Q92905. 360,000 tested, 0.38% active. inhibition, % at 12.5 µM;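 active = pattern-corrected inhibition above about 35%, with an unprinted fluorescence ratio check between 0.5 and 1.5, limit read from the data, passing the limit was not always enough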
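Material: human Csn5 produced in HEK293T cells; Input: enzyme 0.24 nM; Reagent: SCFSkp2-Nedd8OG substrate at 10 nM final; Dosing: 12.5 µM compound; Incubation: 90 min reaction at room temperature; Detection: fluorescence polarization of the substrate; Evaluation: % inhibition of substrate cleavage by Csn5; Control set: substrate-only high control, full reaction low control.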
Rpn11 block: inhibitors of human proteasome Rpn11; O00487; human 26S proteasome, Ub4-pepOG fluorescence polarization; 20S core pre-blocked with epoxomicin; inhibition, % at 20 µM; 360,000 tested, 0.59% active; AID 588493;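 active = inhibition at 20 µM, scaled to each plate's controls, above about 33%, limit read from the data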
Target sequence (O00487 whole entry, looked up): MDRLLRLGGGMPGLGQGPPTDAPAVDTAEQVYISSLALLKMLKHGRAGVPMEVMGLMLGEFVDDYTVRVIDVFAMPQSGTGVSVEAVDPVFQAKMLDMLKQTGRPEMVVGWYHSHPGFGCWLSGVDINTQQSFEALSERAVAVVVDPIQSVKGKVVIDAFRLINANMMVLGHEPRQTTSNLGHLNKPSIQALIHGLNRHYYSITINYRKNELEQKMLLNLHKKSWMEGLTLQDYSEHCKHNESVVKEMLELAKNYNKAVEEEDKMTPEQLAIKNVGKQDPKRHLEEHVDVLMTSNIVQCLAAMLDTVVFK
HNF4A DNA FP: change in binding of human HNF4 alpha to DNA; HNF4a-FITC DNA binding, fluorescence polarization, 1 h; activity change, % at 10 µM; 360,000 tested, 0.3% active; AID 1224865; in the data active = activity change above about 30%, passing the limit was not always enough
Target sequence (P41235 whole entry, looked up): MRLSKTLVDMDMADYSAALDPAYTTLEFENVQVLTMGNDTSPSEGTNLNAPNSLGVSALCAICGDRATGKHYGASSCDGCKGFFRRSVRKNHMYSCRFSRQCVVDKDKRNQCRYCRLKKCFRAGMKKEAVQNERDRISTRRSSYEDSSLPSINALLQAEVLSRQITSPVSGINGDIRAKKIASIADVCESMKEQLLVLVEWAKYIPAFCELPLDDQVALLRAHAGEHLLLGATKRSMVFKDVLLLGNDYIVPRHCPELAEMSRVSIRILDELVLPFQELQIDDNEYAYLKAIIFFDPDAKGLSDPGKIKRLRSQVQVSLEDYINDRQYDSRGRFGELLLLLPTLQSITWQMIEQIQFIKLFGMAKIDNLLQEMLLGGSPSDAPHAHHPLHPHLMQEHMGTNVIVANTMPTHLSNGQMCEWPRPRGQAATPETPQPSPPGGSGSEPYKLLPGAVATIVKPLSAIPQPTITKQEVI
TPT1 inh: inhibitors of Candida albicans tRNA 2'-phosphotransferase TPT1; inhibition, % at 5 µM; AID 1962; recombinant caTPT1, FP RNA substrate dephosphorylation; 300,000 tested, 0.81% active;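 active = inhibition above the mean of all tested compounds plus 3 SD, set per screening campaign, cut at about 24% in these data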
Neddyl block: cullin neddylation inhibition; 360,000 tested, 0.58% active; inhibition, % at 25 µM; TR-FRET cullin neddylation, biochemical; in the data active = inhibition above about 36%
Rin1 Abl inh: blocks binding of human Rin1 to Abl | P00519+Q13671 | TR-FRET Rin1/Abl binding, biochemical | 360,000 tested, 0.4% active | inhibition, % at 7.35 µM; in the data active = inhibition above about 5%, passing the limit was not always enough
Rin1-Abl confirm: confirmation of inhibitors of human Rin1-Abl interaction; shares compounds with Rin1 Abl inh; TR-FRET Rin1-Abl binding, purified proteins; inhibition, % at 7.35 µM; 1,300 tested, 49% active
GFP quencher: counter-screen for Rin1-Abl inhibitors: GFP fluorescence quenchers. AID 602125. inhibition, % at 6.75 µM. 1,300 tested, 8.5% active. shares compounds with Rin1 Abl inh. inhibitors/quenchers counterscreen;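 also: ABL1-eGFP fusion protein alone without its partner RIN1-SBP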
GFP quench DR: counter-screen for Rin1-Abl inhibitors: GFP quenchers, dose response; shares compounds with Rin1 Abl inh; GFP fluorescence interference/quenching counterscreen; IC50, µM; 230 tested, under 10 active; call rule not given here;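 also: ABL1-eGFP fusion protein alone without its RIN1 binding partner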
Neddyl inh conf: cullin neddylation inhibition, confirmation; shares compounds with Neddyl block; TR-FRET cullin neddylation biochemical assay; calls only at 25 µM; 1,800 tested, 13% active; in the data active = inhibition above about 40%;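 also: neddylation substrate is the cullin 1 ring ligase complex with SKP2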
CSN5 deneddyl: validation of inhibitors of human CSN-mediated cullin deneddylation. inhibition, % at 16.6 µM. 540 tested, 62% active. Csn5 deneddylation of SCF-Nedd8OG, fluorescence polarization, 90 min. shares compounds with CSN deneddyl inh; in the data active = inhibition above about 50%
MMP2 cntr CSN: blocks human MMP-2 in a CSN deneddylation counter-screen | shares compounds with CSN deneddyl inh | recombinant MMP-2, FRET substrate fluorescence, 60 min | inhibition, % at 16.6 µM | 540 tested, 33% active;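 active = corrected plate-normalized z-score of 5 or more, or -5 or less, or inhibition of 15% or more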
Thrombin counter: blocks bovine thrombin in a CSN deneddylation counter-screen | bovine thrombin cleavage of Ub4-pepOG, fluorescence polarization | 540 tested, 49% active | inhibition, % at 16.6 µM | shares compounds with CSN deneddyl inh;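 active = inhibition at or above a set limit, with a fluorescence interference ratio between 0.5 and a set maximum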
Of the large screens only hits and unclear results are named; the others gave an inactive call (follow-up assays come after a bar, where shown); ! = a repeat was not active. Sampled rows, rich in hits. Any-hit rate of the full collection: about 2.4%. Rule as the data show it, unless noted: active = inhibition above about 6.5%; inactive = the rest.

COc1ccc(C(=O)C2CCCN(Cc3cnc(C)s3)C2)c(OC)c1 (stereo not given)	Rin1 Abl inh 9.9 | Rin1-Abl confirm inactive | GFP quencher inactive
CN(C)c1ccc(/C=C/c2cc[n+](C)c3ccccc23)cc1	none (no result: TPT1 inh)
CCOc1cccc(CNCCc2c(C)[nH]c3ccc(OC(F)(F)F)cc23)c1O	none
O=[N+]([O-])c1ccc(NCCCN2CCOCC2)nc1	none
CN(C)[C@@H]1C(=O)C(C(N)=O)=C(O)[C@@]2(O)C(=O)C3=C(O)c4c(O)cccc4[C@@](C)(O)[C@H]3[C@H](O)[C@@H]12	Rin1 Abl inh 15.6 | Rin1-Abl confirm inactive | GFP quencher inactive
CCOCCCn1c(N)c(C(=O)Nc2sc3c(c2C(=O)OC)CCCC3)c2nc3ccccc3nc21	CSN deneddyl inh 52.0, Rin1 Abl inh 22.1 (not shown: Neddyl block) | Rin1-Abl confirm inactive | GFP quencher inactive | CSN5 deneddyl 92.7 | MMP2 cntr CSN inactive | Thrombin counter inactive
Fc1ccc(CNCCc2ccccc2F)cc1	none
CN(C)C(=O)Oc1ccc(Cl)c2cccnc12	Neddyl block 42.5 | Neddyl inh conf inactive
Cc1cnc(-n2c(=S)[nH]c3ccccc3c2=O)s1	none (no result: TPT1 inh)
CC(=O)OC1CC[C@]2(C#N)[C@H]3CC[C@]4(C)[C@H](C5C=CC(=O)O5)CCC4(O)C3CCC2(O)C1 (stereo not given in full)	none
CCOC(=O)c1ccc(NC(=O)NC2CC3CCC(C2)N3)cc1 (stereo not given)	Rin1 Abl inh 18.4 | Rin1-Abl confirm 25.9 | GFP quencher inactive | GFP quench DR inactive
CCOC(=O)c1c(NC(=O)c2c(N)n(CCCOC)c3nc4ccccc4nc23)sc2c1CCCC2	none
CN(C)C(=O)Oc1c(Cl)cc(Cl)c2ccccc12	none
Cc1cc2c(cc1C)NP(=S)(c1ccccc1)N2	none (no result: TPT1 inh)
C[C@]12CCC3C(CC[C@H]4C[C@@H](O)CC[C@]34C)C1=CC[C@@H]2O (stereo not given in full)	none (no result: TPT1 inh)
CCn1c(O)c(/C=N/NC(=O)c2ccccc2)c(=O)[nH]c1=S	Neddyl block 60.3 | Neddyl inh conf inactive
COc1ccccc1N1C(=O)NC(=O)/C(=C/c2ccc([N+](=O)[O-])s2)C1=O	none (no result: CSN deneddyl inh, Rpn11 block, HNF4A DNA FP, Neddyl block, Rin1 Abl inh)
O=C(CCCc1ccccc1)NCCc1cnc[nH]1	none
CCC1(Oc2ccccc2)C(=O)NC(=O)NC1=O	none (no result: TPT1 inh)
CCOc1cccc(N2C(=O)/C(=C/c3ccco3)C(=O)NC2=S)c1	CSN deneddyl inh 39.1 (not shown: Rpn11 block) | MMP2 cntr CSN 34.0 | Thrombin counter inactive
C[n+]1ccc(-c2ccccc2)c2ccccc21	Neddyl block 27.9 | Neddyl inh conf active
O=C1CN=C(c2ccc[nH]2)c2cc(Cl)ccc2N1	Neddyl block 39.1 | Neddyl inh conf active
O=C1NC(=O)N(Cc2ccc(F)cc2)C(=O)/C1=C\c1ccc([N+](=O)[O-])s1	CSN deneddyl inh 35.4 | CSN5 deneddyl inactive | MMP2 cntr CSN 15.1 | Thrombin counter inactive
O=C(O)c1cccc2c1NC(C(=O)O)C1CC(Sc3ccccc3[N+](=O)[O-])C(Cl)C21 (stereo not given)	Rin1 Abl inh 10.8 | Rin1-Abl confirm inactive | GFP quencher 20.3
CCCC1(CCO)C(=O)NC(=S)NC1=O	none (no result: TPT1 inh)
Oc1ccc2c3c1O[C@H]1[C@@H](O)CC[C@@]4(O)[C@@H](C2)N(CC2CCC2)CC[C@]314	Rin1 Abl inh 11.2! | Rin1-Abl confirm inactive | GFP quencher inactive
Cc1nc2nc(C)n(CCN3CCOCC3)c(=O)c2c(-c2cccc([N+](=O)[O-])c2)c1C(=O)CCCCCCCCCCN1CCC(c2ccccc2)(c2ccccc2)CC1	Rin1 Abl inh 61.3 (no result: TPT1 inh) | Rin1-Abl confirm 68.7 | GFP quencher inactive | GFP quench DR inactive
O=C(NC1CCCCC1)Oc1cc2oc(=O)sc2cc1Cl	Rin1 Abl inh 6.3 | Rin1-Abl confirm inactive | GFP quencher inactive
Cc1cc(N(CCCl)CCCl)ccc1C=NNC(=O)c1cccnc1	Neddyl block 38.6 (no result: TPT1 inh) | Neddyl inh conf inactive
CCC1(C)OC(c2ccccc2)=C/C(=C/C=C2C(=O)NC(=O)NC2=O)O1 (stereo not given)	CSN deneddyl inh 78.1 (not shown: Rpn11 block, TPT1 inh) | CSN5 deneddyl 138.7 | MMP2 cntr CSN inactive | Thrombin counter 50.7
CCn1nc(/C=C/c2ccccc2)nc2c(=O)n(C)c(=O)nc1-2	CSN deneddyl inh 59.2, HNF4A DNA FP 107.3, Rin1 Abl inh 25.8 (no result: TPT1 inh) | Rin1-Abl confirm 39.6 | GFP quencher inactive | GFP quench DR inactive | CSN5 deneddyl inactive | MMP2 cntr CSN inactive | Thrombin counter inactive
CCc1nnc(NC(=O)CCc2nc(C3=CCN(C)CC3)no2)s1	Rin1 Abl inh 63.1 | Rin1-Abl confirm 62.2 | GFP quencher inactive | GFP quench DR inactive
O=C1CN=C(c2ccc(Br)cc2)c2oc3ccccc3c2N1	Neddyl block 40.5 | Neddyl inh conf inactive
CCCCCCC(=O)N/N=C/c1c(O)n(C2CC2)c(=S)[nH]c1=O	Neddyl block 55.9 | Neddyl inh conf inactive
N#CC1C(C#N)C2CCC1C1C2N1c1ccccc1 (stereo not given)	none (no result: TPT1 inh)
CC(=O)c1ccc2c(c1)C1C(Cl)C(Sc3ccccc3[N+](=O)[O-])CC1C(C(=O)O)N2 (stereo not given)	none
O=C1NC(=O)N(c2cccc(Cl)c2)C(=O)/C1=C\c1ccc(Sc2nc3ccccc3[nH]2)o1	CSN deneddyl inh 37.9, Rpn11 block 58.4 | CSN5 deneddyl inactive | MMP2 cntr CSN inactive | Thrombin counter 25.2
COc1ccc2nc(NC(=O)CCc3nc(C4=CCN(C)CC4)no3)sc2c1	Rin1 Abl inh 75.2 | Rin1-Abl confirm 80.0 | GFP quencher inactive | GFP quench DR inactive
CCCCCCC(=O)N/N=C/c1c(O)n(C(C)CC)c(=S)[nH]c1=O (stereo not given)	none
CN1C(=O)NC(=O)C(N=Nc2ccc(Cl)cc2)C1=O (stereo not given)	none (no result: TPT1 inh)
Cc1cc(O)c2c(c1)C(=O)C13C(=C2O)C(=O)[C@H]2[C@@H](O)[C@@H]1[C@H]1[C@H](O)[C@@H]3C(=O)C3=C(O)c4c(O)cc(C)cc4C(=O)C312 (stereo not given in full)	none
COc1ccc2ccccc2c1CNCCc1ccccc1	none
O=c1nc(/C=C/c2ccc(Cl)cc2Cl)cc(C(F)(F)F)[nH]1	none (no result: TPT1 inh)
